From ChEMBL document CHEMBL3779834, “Prenylated Acylphloroglucinols with Leishmanicidal Activity from the Fern Elaphoglossum lindbergii” (J Nat Prod, 2016) come the findings set out here.

pIC50: −log10 of the molar value.

One experiment has as its system Leishmania braziliensis. The experiment can be described thus: Leshmanicidal activity against promastigote stage of Leishmania braziliensis strand M2904 C192 RJA after 72 hrs by XTT-based microplate reader analysis. In kind it is functional, organism-based. In short, it runs like this:
(§1)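 Log-phase promastigotes, grown at 26 °C in Schneider's insect medium (pH 6.8) with 10% heat-inactivated FBS, seeded at 1 × 10^6 parasites/mL. Test substances in DMSO at 0.75−100 μg/mL, 72 h at 26 °C. XTT (1 mg/mL) with PMS (0.06 mg/mL) added, further 4 h at 26 °C, OD read at 450 nm. DMSO 1% negative, amphotericin B 0.5 μg/mL positive control. IC50 = 50% viability decrease, mean ± standard error.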
Background: Tetrazolium dyes change colour on reduction, which living cells bring about.

The test system of the next experiment is Leishmania amazonensis. The experiment can be described thus: Leshmanicidal activity against promastigote stage of Leishmania amazonensis clone 1 AML MHOM/BR/76/LTB-012 after 72 hrs by XTT-based microplate reader analysis. The following applies: clone 1 AML MHOM/BR/76/LTB-012, 72 h. The experiment is classed as functional, organism-based. In short, it runs like this: as §1

With `CCCCCC(=O)C1=C(O)[C@@](C)(CC=C(C)C)C(O)=C(Cc2c(O)c(CC3=C(O)[C@](C)(CC=C(C)C)C(O)=C(C(=O)CCCCC)C3=O)c(O)c(C(=O)CCC)c2O)C1=O`, the IC50 with Leishmania braziliensis and in the experiment with Leishmania amazonensis was greater than 100 mg/L in each case.

For the molecule `C[C@@H]1[C@H](O)[C@@H](C)/C=C/C=C/C=C/C=C/C=C/C=C/C=C/[C@H](O[C@@H]2O[C@H](C)[C@@H](O)[C@H](N)[C@@H]2O)C[C@@H]2O[C@](O)(C[C@@H](O)C[C@@H](O)[C@H](O)CC[C@@H](O)C[C@@H](O)CC(=O)O[C@H]1C)C[C@H](O)[C@H]2C(=O)O` [AMPHOTERICIN B], the pIC50 – broadly, −log10 of the IC50, conventionally taken in molar units – in the experiment with Leishmania braziliensis was 6.92; in the experiment on Leishmania amazonensis, 6.96.

As for `CCCC(=O)C1=C(O)[C@@](C)(CC=C(C)C)C(O)=C(Cc2c(O)c3c(c(C(=O)CCC)c2O)OC(C)(C)C=C3)C1=O`, the results for the pIC50 in the experiment with Leishmania braziliensis and with Leishmania amazonensis were 4.87 and 4.79, respectively.

For the molecule `CCCCCC(=O)C1=C(O)[C@@](C)(CC=C(C)C)C(O)=C(Cc2c(O)c(CC=C(C)C)c(OC)c(C(=O)CCCCC)c2O)C1=O`, the pIC50 in the experiment on Leishmania braziliensis was 4.18; in the experiment with Leishmania amazonensis, 3.82.

In turn, `CCCCCC(=O)c1c(O)c(CC2=C(O)[C@](C)(CC=C(C)C)C(O)=C(C(=O)CCC)C2=O)c(O)c(CC2=C(O)[C@](C)(CC=C(C)C)C(O)=C(C(=O)CCC)C2=O)c1O` had a negative logarithm of the IC50 (pIC50) with Leishmania braziliensis of 4.06. Also, in the experiment with Leishmania amazonensis, the IC50 – broadly, the concentration that gives 50% inhibition – was greater than 100 mg/L.

Take `CCCCCC(=O)C1=C(O)[C@@](C)(CC=C(C)C)C(O)=C(Cc2c(O)c3c(c(C(=O)CCC)c2O)OC(C)(C)C=C3)C1=O`: the pIC50 was 4.52 in the experiment on Leishmania braziliensis and 4.28 in the experiment with Leishmania amazonensis.
